Measured values as given in ChEMBL document CHEMBL2434895, “Design and application of a rigid quinazolone scaffold based on two-face Bim α-helix mimicking” (Eur J Med Chem, 2013).

Assays:
[1] = target: Induced myeloid leukemia cell differentiation protein Mcl-1 (Homo sapiens, UniProt Q07820); experiment: Displacement of FAM-Bid BH3 peptide from recombinant Mcl-1 (unknown origin) expressed in Escherichia coli BL21 after 10 mins by fluorescence polarization assay
In short: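 Mcl-1 FP competition: 55 nM protein with 20 nM FAM-Bid BH3 peptide in 25 mM Tris pH 8.0, 150 mM NaCl, 2 min preincubation. Compounds added as serial dilutions from 10 mM DMSO stock, 10 min incubation, polarization measured. Tracer Kd 13 nM. Ki derived by Wang FP-assay equation.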

[2] = target: Apoptosis regulator Bcl-2 (Homo sapiens, UniProt P10415); experiment: Displacement of FAM-Bid BH3 peptide from recombinant Bcl-2 (unknown origin) expressed in Escherichia coli BL21 after 10 mins by fluorescence polarization assay
Apoptosis regulator Bcl-2, sequence (P10415 whole entry): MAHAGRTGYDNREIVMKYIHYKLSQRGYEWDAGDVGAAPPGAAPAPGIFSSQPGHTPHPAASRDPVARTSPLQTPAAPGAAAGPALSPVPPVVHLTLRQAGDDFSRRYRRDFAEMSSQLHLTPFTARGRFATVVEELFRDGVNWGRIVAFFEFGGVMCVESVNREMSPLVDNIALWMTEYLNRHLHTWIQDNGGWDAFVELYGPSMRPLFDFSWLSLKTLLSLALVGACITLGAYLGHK

Induced myeloid leukemia cell differentiation protein Mcl-1, sequence (Q07820 whole entry): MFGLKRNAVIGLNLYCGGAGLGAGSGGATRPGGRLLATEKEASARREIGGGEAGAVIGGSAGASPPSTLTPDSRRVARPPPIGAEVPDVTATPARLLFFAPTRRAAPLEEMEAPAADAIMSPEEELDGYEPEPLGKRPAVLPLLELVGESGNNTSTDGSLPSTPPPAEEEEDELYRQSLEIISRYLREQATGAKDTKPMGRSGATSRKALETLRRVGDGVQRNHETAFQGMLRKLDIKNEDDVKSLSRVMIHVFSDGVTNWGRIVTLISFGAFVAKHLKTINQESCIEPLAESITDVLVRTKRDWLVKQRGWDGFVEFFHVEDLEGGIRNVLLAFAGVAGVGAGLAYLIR

| Structure (SMILES) | Ki [1] [nM] | Ki [2] [nM] |
| --- | --- | --- |
| Cc1ccc(O)c(Cn2c(-c3ccccc3)nc3c(O)c(O)c(O)cc3c2=O)c1 | 123 | 179 |
| O=C(Nc1c(C(=O)NCc2ccccc2)cc(O)c(O)c1O)c1ccccc1 | 2820 | 1320 |
| CC(C)c1ccc(O)c(Cn2c(-c3ccccc3)nc3c(O)c(O)c(O)cc3c2=O)c1 | 609 | 1110 |
| O=C(Nc1c(C(=O)NCCCc2ccccc2)cc(O)c(O)c1O)c1ccccc1 | 3240 | 8040 |
| CCCCNC(=O)c1cc(O)c(O)c(O)c1NC(=O)c1ccccc1 | 1980 | 1920 |
| O=c1c2cc(O)c(O)c(O)c2nc(-c2ccccc2)n1Cc1ccccc1 | 1210 | 959 |
| O=c1[nH]cnc2c(O)c(O)c(O)cc12 | 5980 | 9280 |
| O=C1c2ccccc2C(=O)c2c1cc(O)c(O)c2O | 1210 | 1320 |
